The results in this text go back to paper PMC9933477 (ACS Omega, 2023).

Molecules are shown by their SMILES. In brackets after ≈: the same amount, converted by molar mass.

Series [1] concerns U937 cells. The series is described as follows: U937 cells activated with LPS plus TNFα, RT-PCR of proinflammatory genes. It is filed as cell-based, human. The note with it: 1 μM, 24 h, compared to cells exposed only to LPS plus TNFα.
Series [2] deals with T1, GPBAR1 (Homo sapiens, UniProt Q8TDU6).
T1 sequence (Q8TDU6 1-330): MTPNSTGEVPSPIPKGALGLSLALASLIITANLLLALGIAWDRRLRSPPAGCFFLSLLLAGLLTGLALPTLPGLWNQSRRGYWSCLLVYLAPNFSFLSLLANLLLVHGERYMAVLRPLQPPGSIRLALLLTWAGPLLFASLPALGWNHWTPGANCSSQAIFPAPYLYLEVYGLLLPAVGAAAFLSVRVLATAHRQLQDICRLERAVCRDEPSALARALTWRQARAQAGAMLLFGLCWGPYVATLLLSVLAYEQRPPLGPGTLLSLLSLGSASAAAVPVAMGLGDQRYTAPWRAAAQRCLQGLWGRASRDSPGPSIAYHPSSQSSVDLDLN
Description: Luciferase reporter assay. It is filed as cell-based. A digest of the protocol:
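HEK-293T cells transfected with GPBAR1 carry a cAMP-responsive element (CRE) luciferase reporter. Single-point efficacy at 10 μM is scored against TLCA (10 μM) as 100%, as the mean of two experiments ± SD. EC50 comes from concentration-dependent CREB activation in the same transfected cells.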
(In general: In a reporter assay the amount or activity of a reporter protein is the signal.)

Series [3] deals with T2, RORγt (Homo sapiens, UniProt P51449).
T2 sequence (P51449 251-518): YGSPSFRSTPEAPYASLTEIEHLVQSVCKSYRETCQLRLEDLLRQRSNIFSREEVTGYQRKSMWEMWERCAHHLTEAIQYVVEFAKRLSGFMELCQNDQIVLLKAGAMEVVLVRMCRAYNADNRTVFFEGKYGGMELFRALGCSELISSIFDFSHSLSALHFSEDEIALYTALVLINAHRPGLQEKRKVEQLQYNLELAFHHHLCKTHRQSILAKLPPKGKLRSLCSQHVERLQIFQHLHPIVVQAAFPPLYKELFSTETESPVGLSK
Description: Cofactor peptide recruitment assay. The series is classed as biochemical. In a few lines:
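Cell-free AlphaScreen measuring test compound interference with RORγt binding to SRC-1 coactivator peptide. […] Vehicle (DMSO) wells are set as 100% control and wells lacking protein as 0% control.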

Series [4] can be described thus: Aqueous solubility measurement. It is filed as physicochemical. The note with it: PBS pH 7.4, pH 7.4, aqueous buffer, kinetic from dmso stock.
Series [5] in a line: Metabolic stability in human liver microsomes. The note with it: pH 7.4. The series is classed as in vitro ADME.
Series [6] concerns TNBS-induced colitis. Description: Mouse model of TNBS-induced colitis. The series is classed as in vivo. The note with it: 10, 20 or 30 mg/kg/day by gavage. A digest of the protocol: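 C57 male mice given TNBS to induce colitis, then vehicle or test compound at 10, 20 or 30 mg/kg/day by gavage, day 0 to day 4. Read-outs: body-weight change, CDAI, colon length, colon weight/length ratio, H&E of colon sections. Colon mRNA by RT-PCR normalised to Gapdh, Tbp and Actb. Mean ± SEM of 5–10 mice/group; p<0.05 vs TNBS or untreated.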

For orientation: EC50 means the midpoint of the concentration-response curve. The low end stands for higher potency in that assay, the high end for lower potency in that assay. The IC50 is the concentration at which inhibition is half-maximal. Consider `C[C@H](CCCOc1ccc(C(=O)O)cc1)[C@H]1CC[C@H]2[C@@H]3CC=C4C[C@@H](O)CC[C@]4(C)[C@H]3CC[C@]12C` [Compound 3], for which, in series [1], the “Reduction in the expression of all measured genes (IL-1β, TNFα, IL-6, CD11c)” value is given as 30–50%. The molecule also registered an EC50 in series [2] of 220 nM. In series [3], this molecule gave an IC50 of 1190 nM.

Usually solubility stands for how much of the substance goes into solution per volume. Read a high solubility as much dissolved substance. Turning to `C[C@H](CCCOc1ccc(C#N)cc1)[C@H]1CC[C@H]2[C@@H]3CC=C4C[C@@H](O)CC[C@]4(C)[C@H]3CC[C@]12C` [Compound 5], in series [4], the solubility at 24 h was 10 µM (≈ 4.62 µg/mL).

In general, microsomal CLint refers to the capacity of the preparation to metabolise the compound, expressed as a volume cleared per time. Low values mean greater metabolic stability, high ones faster metabolism. Molecule `C[C@H](CCCOc1cccc(CO)c1)[C@H]1CC[C@H]2[C@@H]3CC=C4C[C@@H](O)CC[C@]4(C)[C@H]3CC[C@]12C` [Compound 7] registered a microsomal CLint at 1 µM in series [5] of 7 µL/min/mg. In series [6] (day 0 to day 4), the “Damage to the colon (macroscopic analysis and H&E histology)” value is given as “decreased the damage to the colon”; the “Severity of colitis (percentage of body weight, CDAI)” value is listed as “relieved by 7 in a dose-dependent manner”. In series [6] (RT-PCR of colon), the “Colon expression of IL-10” value is “strong increase”; the “Colon expression of Rorc, IL-17A, and F” value is recorded as “decreased the expression”. For the same molecule, the EC50 in series [2] was determined as 5900 nM. For the same molecule, the IC50 in series [3] amounted to 107 nM.

`C[C@H](CCCOc1ccc(C#N)cc1)[C@H]1CC[C@H]2[C@@H]3CC[C@@H]4C[C@H](O)CC[C@]4(C)[C@H]3CC[C@]12C` [Compound 17] yielded a solubility at 24 h in series [4] of 15 µM (≈ 6.96 µg/mL).
